The source of these data is paper PMC6684259 (Current biology : CB, 2019).

Assay [1] addresses T1, Eg5 (kinesin-5) (Xenopus laevis, UniProt P28025).
T1 sequence (P28025 1-368): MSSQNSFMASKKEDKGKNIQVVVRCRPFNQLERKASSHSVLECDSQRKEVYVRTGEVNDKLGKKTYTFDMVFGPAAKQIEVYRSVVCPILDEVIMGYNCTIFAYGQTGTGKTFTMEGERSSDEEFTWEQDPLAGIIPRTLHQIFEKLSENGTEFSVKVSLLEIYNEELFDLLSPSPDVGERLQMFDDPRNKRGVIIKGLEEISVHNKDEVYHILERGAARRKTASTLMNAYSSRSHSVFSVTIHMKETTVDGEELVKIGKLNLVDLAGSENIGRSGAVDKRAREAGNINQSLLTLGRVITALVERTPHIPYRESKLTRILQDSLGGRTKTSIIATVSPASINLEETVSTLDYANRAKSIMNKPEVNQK
As to the kind of experiment: microtubule shrinkage assay with purified Eg5M in AMPPNP. The class given is biochemical.

Assay [2] concerns the target T1, Eg5 (kinesin-5). As to the kind of experiment: microtubule shrinkage assay with purified Eg5M plus inhibitor. It counts as biochemical. In outline:
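Shrinkage run in BRB80 with oxygen scavenger and 0.2 mg/mL casein. Microtubules are grown from Cy5/biotin GMPCPP seeds with TMR-labeled bovine brain tubulin, 5 mM Mg-ATP and 2 mM Mg-GTP, ±His-purified motor (E. coli-expressed), for 20 min at 37°C. Catastrophe is triggered by flowing in 22°C tubulin-free buffer holding the same motor concentration. Shrinkage velocities come from tracked ends imaged on stage.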

For the compound `Nc1ncnc2c1ncn2[C@@H]1O[C@H](CO[P@](=O)(O)O[P@](=O)(O)NP(=O)(O)O)[C@@H](O)[C@H]1O` [AMPPNP], the “microtubule shrinkage assay with purified Eg5M in AMPPNP (TIRF)” value in assay [1] amounted to 0.5 nm/s.

On to `CC(C)(C)c1ccc2cc(C#N)c(C#N)cc2c1` [BRD9876], for which the “microtubule shrinkage assay with purified Eg5M plus inhibitor (TIRF)” value in assay [2] is 0.2 nm/s.
